Results on 13 compounds are retold here after PubChem BioAssay.

The nature of assay [1]: inhibitors of TNFa-induced NFkB p65 translocation, primary screen, imaging, HUVEC, MLSMR starter and 10KST1 sets (AID 438;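 active = inhibition above 20% together with a positive visual image hit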;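 also: compound added about 3h40 before a 20 min TNFalpha stimulation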;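 as to inhibition: signal is the nuclear over cytoplasmic p65 intensity ratio per well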). Conditions: HUVEC TNFa-induced p65 nuclear translocation; cell count: measured here: nuclei count (cytotoxicity indicator), at 2.08 µM; inhibition: at 2 µM, stronger effect = higher value, 0% TNFa-plus-vehicle, 100% no-TNFa wells.
Assay [2] is described as follows: endothelial E-selectin expression blockers – imaging, HUVEC, immunofluorescence, MLSMR starter and 10KST1 sets, primary screen (AID 487).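 As to inhibition: signal is fraction of cell area covered by stained E-selectin grains.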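 As to nuclei count: 100% = median nuclei count of all wells on the same plate.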 To be noted: HUVEC TNFalpha-induced E-selectin immunofluorescence imaging, at 2 µM; inhibition: stronger effect = higher value; nuclei count: measured here: cell number, toxicity.
Assay [3] can be described thus: Primary imaging screen for DUSP6 inhibitors that restore phospho-Erk in transfected HeLa cells, chemical complementation (AID 609;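 active = compounds giving at least 50% inhibition in the cell-based MKP-3 phosphatase rescue imaging test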;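 as to inhibition: phospho-Erk level distribution per well compared with pooled transfected vehicle control wells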). To be noted: HeLa MKP-3 transfected, phospho-Erk imaging KS statistic, at 10 µM, cells stimulated with TPA for 15 min.
Assay [4] concerns the target Dual specificity protein phosphatase 6 (Homo sapiens) (UniProt Q16828). The description is as above. Conditions: HeLa MKP-3 transfected, phospho-Erk imaging KS statistic; at 10 µM; stronger effect = higher value; cells stimulated with TPA for 15 min.
Assay [5] concerns the target Voltage-gated potassium channel subunit beta-2 (Rattus norvegicus) (UniProt P62483). The assay is described as follows: inhibitors of rat Kvbeta2 reductase activity – biochemical, NADPH fluorescence, primary screen (AID 622;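 active = fluorescence slope higher than the sample average by over 3 SD, cut at about -0.22 in these data, passing the limit was not always enough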;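 also: slope of raw intensity against log time taken from 70 to 1610 s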). Conditions: recombinant KvBeta, 4-cyanobenzaldehyde reduction, at 10 µM, stronger effect = higher value.
The target is the same in assay [6]. Nature of the assay: enhancers of rat Kvbeta2 NADPH turnover – biochemical, NADPH fluorescence, primary screen (AID 623;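 active = NADPH fluorescence slope more negative than the mean of all samples by about 3 SD, 99.7% confidence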;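 also: fluorescence intensity change per second fitted from 20 to 320 s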). Conditions: Recombinant KvBeta, NADPH fluorescence decrease slope, 10 min; at 10 µM; stronger effect = lower value.
Assay [7] addresses Muscarinic acetylcholine receptor M4 (Homo sapiens) (UniProt P08173). Nature of the assay: M4-linked GIRK flux change, two-sided – cell-based, HEK293 M4/GIRK, thallium flux, BTC-AM, M4 allosteric agonist project, primary screen (AID 625;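 active = fluorescence slope after compound addition differing from the mean of all tested samples at 99.7% confidence, mostly higher but some lower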;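 also: thallium influx through GIRK channels coupled to M4 in HEK293 cells with BTC-AM dye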). To be noted: at 10 µM, actives lie on both sides. The essentials: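 assay system = HEK293 cells with M4 receptor and GIRK channels | medium = pH 7.3 thallium assay buffer | doses = 10 µM final, single point | timing = cells overnight at 37 °C, BTC-AM loading 1 h, reads 2 min total | signal = BTC-AM fluorescence, 1 Hz kinetic reads | read-out = post-addition slope, 15–24 s, of baseline-normalized fluorescence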

The nature of assay [8]: inhibitors of larval lipid processing in zebrafish, primary screen, whole organism, PED6 fluorescence, gall bladder and intestine (AID 686;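 active = a full or partial loss of lipid-probe fluorescence in the fish gall bladder, intestine or both, judged by eye; inactive = no fluorescence loss, or compound toxic to the fish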;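 also: larvae 5 to 7 days old with five fish per well; signal comes from phospholipase A2 cleavage of quenched PED6 carried via bile; overnight exposure to compound and PED6 before scoring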). To be noted: Zebrafish larvae PED6 lipid processing, fluorescence scoring; screened at 20 µM (by protocol). An outline of the steps:
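Also added: quenched phospholipase substrate PED6, 100 nM final, ingested by larvae; System: zebrafish larvae, 5-7 d; Quantity: 5 larvae per well; Compound: 20 µM single dose; Schedule: overnight compound and PED6 incubation; Read-out: visual per-well fluorescence inhibition score; Measured by: By-eye fluorescence microscopy; Medium: E3.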

Assay [9] is described as follows: loss of swimming-algae plug formation – whole organism, Chlamydomonas reinhardtii, WT vs cilia-less mutant, absorbance, 96-well, primary screen (AID 463189;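 active = inhibition at or above 50% relative to wild type and mutant plate controls; inactive = inhibition below 50%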;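 also: 0% = wild type cc124 cells in DMSO and 100% = ciliumless bld1 mutant cells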). Conditions: Chlamydomonas reinhardtii gravitaxis, OD600 absorbance, 2 days; at 10 µM; stronger effect = higher value.
Setting [10] is: measured here: cell density z-score.
Where [11] appears, read: measured here: nuclear c-Myc green intensity z-score.
Setting [12] is: measured here: nuclear pErk red intensity z-score, stronger effect = higher value.

Activity calls are given as the source filed them.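 The calls were made as follows, unless noted: active = visually confirmed hit in the image check and inhibition above 20%; inconclusive = visually confirmed hit but inhibition not above 20%; inactive = no visual hit in the image check.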

Voltage-gated potassium channel subunit beta-2 (Rattus norvegicus), sequence (P62483 whole entry, looked up): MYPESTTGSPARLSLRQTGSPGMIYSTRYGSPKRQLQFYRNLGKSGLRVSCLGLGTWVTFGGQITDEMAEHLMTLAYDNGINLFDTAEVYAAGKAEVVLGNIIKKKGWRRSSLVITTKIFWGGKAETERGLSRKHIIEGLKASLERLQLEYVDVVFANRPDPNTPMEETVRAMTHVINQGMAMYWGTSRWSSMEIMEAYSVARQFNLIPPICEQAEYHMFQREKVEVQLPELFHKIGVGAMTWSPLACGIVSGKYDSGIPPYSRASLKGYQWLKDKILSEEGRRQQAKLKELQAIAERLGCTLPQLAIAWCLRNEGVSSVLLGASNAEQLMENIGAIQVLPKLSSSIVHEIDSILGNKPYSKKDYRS
Dual specificity protein phosphatase 6 (Homo sapiens), sequence (Q16828 whole entry, looked up): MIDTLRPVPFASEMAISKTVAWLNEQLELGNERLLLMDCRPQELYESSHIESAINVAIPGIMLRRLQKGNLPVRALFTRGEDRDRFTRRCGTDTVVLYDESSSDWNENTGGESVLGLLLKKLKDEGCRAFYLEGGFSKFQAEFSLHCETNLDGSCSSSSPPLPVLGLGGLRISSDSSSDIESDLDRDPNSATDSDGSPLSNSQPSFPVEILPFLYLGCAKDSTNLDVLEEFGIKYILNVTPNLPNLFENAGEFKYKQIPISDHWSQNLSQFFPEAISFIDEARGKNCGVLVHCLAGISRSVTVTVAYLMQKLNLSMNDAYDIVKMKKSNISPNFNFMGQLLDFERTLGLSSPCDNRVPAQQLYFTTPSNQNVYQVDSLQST
Muscarinic acetylcholine receptor M4 (Homo sapiens), sequence (P08173 whole entry, looked up): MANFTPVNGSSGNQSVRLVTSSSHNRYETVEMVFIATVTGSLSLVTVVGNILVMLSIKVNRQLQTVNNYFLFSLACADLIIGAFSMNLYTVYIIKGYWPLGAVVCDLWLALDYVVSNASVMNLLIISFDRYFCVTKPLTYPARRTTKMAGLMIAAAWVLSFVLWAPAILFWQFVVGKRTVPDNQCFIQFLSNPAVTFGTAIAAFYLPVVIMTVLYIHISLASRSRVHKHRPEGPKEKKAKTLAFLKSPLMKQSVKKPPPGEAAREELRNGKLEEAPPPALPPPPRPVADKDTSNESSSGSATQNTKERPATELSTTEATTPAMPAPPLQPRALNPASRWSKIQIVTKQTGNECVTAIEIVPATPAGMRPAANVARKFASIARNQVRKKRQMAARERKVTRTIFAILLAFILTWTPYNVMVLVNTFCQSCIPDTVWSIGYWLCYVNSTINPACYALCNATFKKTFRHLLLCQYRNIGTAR

One may read the inhibition as the relative decrease from the control value, in per cent. Consider `N#Cc1c(N)nc(SCC(=O)NCc2ccc3c(c2)OCO3)c(C#N)c1-c1cccs1`, for which the cell count in assay [1] came out at 577. For the same compound, the inhibition was -0.3% (inactive) in assay [1], 53.2% (inactive) in assay [2], 6.04% (inactive) in [4] and -14% (inactive) in assay [9]. Moreover, the nuclei count in assay [2] came out at 115%. Moreover, the z-score in assay [3] (setting [10]) is 0.98; in assay [3] (setting [11]), 1.31; in [3] (setting [12]) it was -0.212. Further, the fluorescence slope in assay [5] is -0.493 (inactive); in assay [7] it was 0.00636 (inactive). In assay [6], the NADPH fluorescence slope is -6.7e-05 (inactive). Also, the compound was called inactive in assay [8].
Regarding `N#Cc1nc(COc2ccccc2F)oc1NCCCn1ccnc1`, in assay [1], the cell count amounted to 465. The inhibition in assay [1] was -4% (inactive); in assay [2], -87.7% (inactive); in assay [4], -0.624% (inactive); in assay [9], -8.85% (inactive). In assay [2], the nuclei count was determined as 136%. Moreover, the z-score in assay [3] (setting [10]) was -0.925; in assay [3] (setting [11]) it was 1.53; in [3] (setting [12]), 1.43. Also, the figures for the fluorescence slope in assay [5] and in assay [7] were -0.414 (inactive) and 0.00507 (inactive), respectively. Further, the NADPH fluorescence slope in assay [6] was -2.3e-05 (inactive). In addition, the outcome in [8] was inactive.
Consider `CC(C(=O)N(C)C)N(C#N)c1nc(N(C)C)nc(N(C)C)n1` (centres undefined), for which the cell count in [1] stood at 606. Also, the inhibition was 7.4% (inactive) in [1], 7.8% (inactive) in assay [2], 7.21% (inactive) in assay [4] and 26.6% (inactive) in assay [9]. Also, in assay [2], the nuclei count was determined as 80.9%. For the same compound, the z-score in [3] (setting [10]) is -1.86; in [3] (setting [11]), 1.62; in [3] (setting [12]) it was 0.8. Moreover, the fluorescence slope in assay [5] is -0.506 (inactive); in assay [7], 0.00543 (inactive). For the same compound, in [6], the NADPH fluorescence slope is -5.1e-05 (inactive). For the same compound, the compound was called inactive in assay [8].
Regarding `C=CCc1cccc(CNc2nc3ccccc3n2C(C)C)c1O`, the cell count in assay [1] is 653. The inhibition in assay [1] is 4.4% (inactive); in assay [2], 17.8% (inactive); in assay [4], -3.95% (inactive); in [9], 2.16% (inactive). The nuclei count in assay [2] is 145%. Also, the z-score in [3] (setting [10]) was -1.18; in assay [3] (setting [11]), 1.98; in assay [3] (setting [12]), 1.18. Further, the fluorescence slope is -0.502 (inactive) in assay [5] and 0.00595 (inactive) in assay [7]. The NADPH fluorescence slope in assay [6] was -9.2e-05 (inactive). The result in [8] was inactive.
Consider `CC(C)NCc1c(O)c(Br)cc2oc3c(c12)CCCC3`, for which the cell count in [1] was found to be 533. In addition, the inhibition in assay [1] is 9.9% (inactive); in assay [2], -3.5% (inactive); in [4], -7.67% (inactive); in assay [9] it was 53.2% (active). In addition, in assay [2], the nuclei count is 99.8%. Besides, the figures for the z-score in [3] (setting [10]), in assay [3] (setting [11]) and in assay [3] (setting [12]) were 0.0675, -0.158 and -0.115, respectively. In addition, the fluorescence slope in assay [5] was -0.517 (inactive); in assay [7], 0.00361 (inactive). In addition, the NADPH fluorescence slope in assay [6] is -1.1e-05 (inactive). Besides, the compound was classed as inactive in [8].
In the case of `FC(F)(F)c1cccc(N2CCc3cn[nH]c32)c1`, in assay [1], the cell count amounted to 690. Further, the inhibition in [1] was 2.2% (inactive); in [2], -30.9% (inactive); in assay [4], 15.9% (inactive); in [9], -4.32% (inactive). Also, the nuclei count in assay [2] was found to be 178%. Moreover, the z-score in assay [3] (setting [10]) was determined as 0.755; in assay [3] (setting [11]), 0.954; in assay [3] (setting [12]) it was 0.248. Further, the fluorescence slope is -0.48 (inactive) in assay [5] and 0.00449 (inactive) in assay [7]. Moreover, the NADPH fluorescence slope in assay [6] is -6.5e-05 (inactive). Besides, in assay [8], the call was inactive.
Consider `Nc1nnnn1/N=C/c1ccco1`, for which the cell count in assay [1] worked out at 510. The inhibition in assay [1] was -4% (inactive); in assay [2], -8.3% (inactive); in assay [4], 11% (inactive); in assay [9], -6.14% (inactive). Further, in assay [2], the nuclei count was determined as 90.4%. Also, the z-score in [3] (setting [10]) is 0.476; in assay [3] (setting [11]), 0.245; in assay [3] (setting [12]), -0.718. The fluorescence slope was -0.502 (inactive) in assay [5] and 0.00713 (inactive) in assay [7]. Further, the NADPH fluorescence slope in [6] is -4.9e-05 (inactive). The call in assay [8] was inactive.
Consider `CCC(NC(=O)Nn1cnnc1)(C(F)(F)F)C(F)(F)F`, for which the cell count in assay [1] came to 726. For the same compound, the inhibition in [1] is 3.1% (inactive); in assay [2], -59.3% (inactive); in assay [4], 1.98% (inactive); in [9], 19.5% (inactive). This compound also yielded a nuclei count in [2] of 185%. Besides, the z-score in assay [3] (setting [10]) was -0.283; in assay [3] (setting [11]) it was -1.06; in assay [3] (setting [12]) it was 1.12. In addition, the fluorescence slope is -0.49 (inactive) in [5] and 0.00453 (inactive) in [7]. The NADPH fluorescence slope in assay [6] is -6.6e-05 (inactive). For the same compound, the compound was classed as inactive in [8].
Regarding `O=C(OCCN1CCOCC1)c1ccc2c(c1)OCCO2`, in assay [1], the cell count is 644. For the same compound, the inhibition is -12.8% (inactive) in assay [1], 1.7% (inactive) in [2], -9.53% (inactive) in assay [4] and -3.31% (inactive) in [9]. The same compound returned a nuclei count in assay [2] of 180%. Further, the z-score in [3] (setting [10]) was 0.036; in assay [3] (setting [11]), 0.0112; in assay [3] (setting [12]) it was 0.434. Moreover, the fluorescence slope in [5] was -0.473 (inactive); in [7], 0.00543 (inactive). For the same compound, in [6], the NADPH fluorescence slope was -6.5e-05 (inactive). Besides, in assay [8], the call was inactive.
For the compound `Cc1cc(=O)oc2ccc(OCC(=O)N3CCc4ccccc43)cc12`, the cell count in assay [1] was determined as 630. In addition, the inhibition was -1.2% (inactive) in assay [1], -32.9% (inactive) in [2], -2.29% (inactive) in [4] and 1.65% (inactive) in assay [9]. The compound also gave a nuclei count in assay [2] of 180%. Moreover, the z-score is -1.93 in [3] (setting [10]), 0.803 in assay [3] (setting [11]) and 1.57 in [3] (setting [12]). Besides, the fluorescence slope in [5] is -0.478 (inactive); in [7], 0.00705 (inactive). The NADPH fluorescence slope in [6] is -7.1e-05 (inactive). The result in [8] was inactive.
With `Cc1ccc(C2/C(=C(\O)c3ccc4c(c3)OCCO4)C(=O)C(=O)N2CCCN(C)C)o1` (centres undefined), the cell count in assay [1] stood at 360. The inhibition in assay [1] was -5.9% (inactive); in assay [2] it was 24.2% (inactive); in assay [4] it was 14% (inactive); in [9] it was -17.7% (inactive). In assay [2], this compound registered a nuclei count of 113%. For the same compound, the z-score was -1.73 in assay [3] (setting [10]), 0.575 in assay [3] (setting [11]) and -0.16 in assay [3] (setting [12]). For the same compound, the fluorescence slope in [5] was -0.474 (inactive); in assay [7] it was 0.00787 (inactive). Further, the NADPH fluorescence slope in [6] is -8.1e-06 (inactive). For the same compound, in assay [8], the result was inactive.
With `COc1ccccc1C1/C(=C(\O)c2ccc3c(c2)OCCO3)C(=O)C(=O)N1CCCN(C)C` (centres undefined), the cell count in [1] came out at 402. The inhibition was 2.9% (inactive) in assay [1], -18% (inactive) in assay [2], -4.78% (inactive) in assay [4] and 12.8% (inactive) in [9]. Further, the nuclei count in [2] is 134%. Besides, the z-score in assay [3] (setting [10]) was 1.75; in [3] (setting [11]), -0.784; in assay [3] (setting [12]), 1.05. Also, the fluorescence slope in assay [5] was -0.456 (inactive); in assay [7] it was 0.00501 (inactive). Also, the NADPH fluorescence slope in assay [6] is -7.9e-05 (inactive). The compound was classed as inactive in [8].
Consider `CCCNC1=C(C)C(=O)CC1`, for which, in [1], the cell count stood at 602. Besides, the inhibition was -0.5% (inactive) in assay [1], -37.1% (inactive) in [2], -0.233% (inactive) in assay [4] and 3.26% (inactive) in assay [9]. This compound returned a nuclei count in assay [2] of 120%. Moreover, the z-score was -1.42 in assay [3] (setting [10]), 0.756 in [3] (setting [11]) and 1.36 in assay [3] (setting [12]). The fluorescence slope in assay [5] is -0.481 (inactive); in assay [7], 0.00471 (inactive). Also, the NADPH fluorescence slope in assay [6] is -4.1e-05 (inactive). In addition, the result in assay [8] was inactive.
